In brackets after ≈: the same amount, converted by molar mass. Some results are limits rather than exact numbers.

As a reminder, the inhibition is how much of the control response was suppressed. The term IC50 denotes the concentration needed to halve the response being measured. By MIC is commonly meant the lowest concentration that inhibits growth of the organism. Low readings indicate greater potency, high ones weaker potency.

Test [1] concerns the target T1, 1-deoxy-D-xylulose 5-phosphate reductoisomerase (Mycobacterium tuberculosis) (UniProt P9WNS1).
T1 sequence (whole entry): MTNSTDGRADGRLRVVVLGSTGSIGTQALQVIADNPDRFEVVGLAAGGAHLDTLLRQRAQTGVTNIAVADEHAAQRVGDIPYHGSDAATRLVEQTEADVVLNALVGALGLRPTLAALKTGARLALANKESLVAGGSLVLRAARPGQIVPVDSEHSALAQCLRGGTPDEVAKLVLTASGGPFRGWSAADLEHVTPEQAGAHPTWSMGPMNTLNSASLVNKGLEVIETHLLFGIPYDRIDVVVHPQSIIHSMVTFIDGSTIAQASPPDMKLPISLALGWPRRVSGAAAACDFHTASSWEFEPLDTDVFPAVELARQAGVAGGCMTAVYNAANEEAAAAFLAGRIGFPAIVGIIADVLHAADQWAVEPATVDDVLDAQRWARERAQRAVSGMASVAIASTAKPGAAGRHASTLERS
Briefly: Inhibition of Mycobacterium tuberculosis DXR assessed as reduction of 1-deoxy-D-xylulose 5-phosphate into 2-C-methyl-D-erythritol-4-phosphate at 100 uM measured for every 5 secs upto 500 secs by spectrophotometry analysis. Put shortly: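 MtDXR reaction in 50 mM HEPES-NaOH pH 7.5, 100 mM NaCl, 1.5 mM MnCl2, 0.2 mM NADPH, 0.2 mM DXP and a single inhibitor concentration. Started by adding DXP and run at 22 °C. NADPH consumption read as A340 every 5 s for 500 s. Initial velocity from the linear slope gives % inhibition relative to the uninhibited reaction.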

Test [2] concerns the target T2, 1-deoxy-D-xylulose 5-phosphate reductoisomerase (Mycobacterium tuberculosis, UniProt P9WNS1).
T2 sequence (P9WNS1 whole entry): T1 sequence (whole entry)
Briefly: Inhibition of Mycobacterium tuberculosis DXR assessed as reduction of 1-deoxy-D-xylulose 5-phosphate into 2-C-methyl-D-erythritol-4-phosphate measured for every 5 secs upto 500 secs by spectrophotometry analysis. The method, boiled down:
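MtDXR in 50 mM HEPES-NaOH pH 7.5, 100 mM NaCl, 1.5 mM MnCl2, 0.2 mM NADPH and 0.2 mM DXP, started with DXP at 22 °C. A340 read every 5 s for 500 s. Six inhibitor concentrations spanning 0.01–1000. Initial-rate activities relative to the uninhibited reaction were fitted to a Hi/Lo four-parameter curve for IC50.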

Test [3] relates to Mycobacterium tuberculosis. Briefly: Antimycobacterial activity against Mycobacterium tuberculosis by whole-cell assay. The test is classed as functional.

Regarding `CC(=O)N(O)CCCC(=O)NS(C)(=O)=O`, in test [1], the inhibition came out at 29%.

Turning to `CC(=O)N(O)CCc1c(C(=O)O)noc1C`, the inhibition in test [1] was 41%. The IC50 in test [2] came to 151 µM. In addition, in test [3], the MIC is greater than 512 µg/mL.

Turning to `CC(=O)N(O)CCCP(=O)(O)OCCc1ccccc1`, the inhibition in test [1] stood at 23%.

Regarding `O=c1oc2cc(-c3ccccc3)cnc2n1CCCP(=O)(O)O`, the inhibition in test [1] is 11%. For the same molecule, the MIC in test [3] is 256 µg/mL (≈ 766 µM).

Take `O=c1cccc(CCP(=O)(O)O)n1O`: the inhibition in test [1] was 61%. Besides, the half-inhibitory concentration (IC50) in test [2] amounted to 53 µM. This molecule came in with an MIC in test [3] greater than 512 µg/mL.

`O=c1oc2cccnc2n1CCCP(=O)(O)O`: the inhibition in test [1] amounted to 11%.

In the case of `O=C1NC(=O)C(CCP(=O)(O)O)N1` (configuration not stated), in test [1], the inhibition came out at 8%.

With `O=P(O)(O)CCc1ccc(O)c(O)c1`, the inhibition in test [1] is 78%. Further, the IC50 in test [2] is 41 µM. The molecule further had an MIC in test [3] greater than 512 µg/mL.

As for `O=C1N[C@H](CCP(=O)(O)O)CO1`, in test [1], the inhibition was 0%.

Take `O=c1oc2cc(Br)cnc2n1CCCP(=O)(O)O`: the inhibition in test [1] is 7%.

As for `CC(=O)N(O)CCC1NC(=O)NC1=O` (configuration not stated), in test [1], the inhibition came to 13%.

With `CC(=O)N(O)CCCS(=O)(=O)O`, the inhibition in test [1] is 36%. The IC50 in test [2] was greater than 100 µM.

With `CC(=O)N(O)CCCc1nnn[nH]1`, in test [1], the inhibition was found to be 0%.

Take `CC(=O)N(O)CCCC(=O)O`: in test [1], the inhibition amounted to 0%.

(Values after ChEMBL document CHEMBL1821696, “Substitution of the phosphonic acid and hydroxamic acid functionalities of the DXR inhibitor FR900098: an attempt to improve the activity against Mycobacterium tuberculosis” (Bioorg Med Chem Lett, 2011).)
